Data reported in ChEMBL document CHEMBL4382210, “Identification of novel benzothiopyranone compounds against Mycobacterium tuberculosis through scaffold morphing from benzothiazinones” (Eur J Med Chem, 2018).
Values after ≈ are worked out from the molar mass of the structure shown.

Columns and labels:
[1] = test system: Mycobacterium tuberculosis; test: Antimicrobial activity against multi drug-resistant Mycobacterium tuberculosis 12611 after 7 days by MABA; format: functional; details: Mycobacterium tuberculosis, 12611, 168 h
Summary of the method: (§1)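 Strain H37Rv or clinical isolates grown to late log phase in 7H9-ADC-TG, washed, resuspended in PBS, filtered (8 µm) and frozen. On day 7 Tween 80 and alamar blue added, read 16–24 h later (ex 530/em 590). MIC = lowest concentration giving ≥90% fluorescence reduction versus bacterium-only controls.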

[2] = test system: Mycobacterium tuberculosis; test: Antimicrobial activity against multi drug-resistant Mycobacterium tuberculosis 14231 after 7 days by MABA; format: functional; details: Mycobacterium tuberculosis, 14231, 168 h; summary of the method: as §1

| Compound | MIC90 [1] [mg/L] | MIC90 [2] [mg/L] |
| --- | --- | --- |
| O=c1cc(N2CCN(Cc3ccccc3)CC2)sc2c([N+](=O)[O-])cc(C(F)(F)F)cc12 | 0.011 (≈ 0.0245 µM) | 0.023 (≈ 0.0512 µM) |
| O=c1cc(N2CCN(CC3CCCCC3)CC2)sc2c([N+](=O)[O-])cc(C(F)(F)F)cc12 | < 0.002 | < 0.002 |
| NNC(=O)c1ccncc1 [ISONIAZID] | 19.5 (≈ 142 µM) | > 40 |
| O=c1nc(N2CCN(CC3CCCCC3)CC2)sc2c([N+](=O)[O-])cc(C(F)(F)F)cc12 [MACOZINONE] | < 0.002 | < 0.002 |
| CO[C@H]1/C=C/O[C@@]2(C)Oc3c(C)c(O)c4c(O)c(c(/C=N/N5CCN(C)CC5)c(O)c4c3C2=O)NC(=O)/C(C)=C\C=C\[C@H](C)[C@H](O)[C@@H](C)[C@@H](O)[C@@H](C)[C@H](OC(C)=O)[C@@H]1C [RIFAMPIN] | > 40 | > 40 |
